pIC50: −log10 of the molar value.
Legend:
[1] = molecular target: T1, Amine oxidase [flavin-containing] B (Homo sapiens, UniProt P27338); test: Inhibition of human MAOB
T1 sequence (P27338 whole entry): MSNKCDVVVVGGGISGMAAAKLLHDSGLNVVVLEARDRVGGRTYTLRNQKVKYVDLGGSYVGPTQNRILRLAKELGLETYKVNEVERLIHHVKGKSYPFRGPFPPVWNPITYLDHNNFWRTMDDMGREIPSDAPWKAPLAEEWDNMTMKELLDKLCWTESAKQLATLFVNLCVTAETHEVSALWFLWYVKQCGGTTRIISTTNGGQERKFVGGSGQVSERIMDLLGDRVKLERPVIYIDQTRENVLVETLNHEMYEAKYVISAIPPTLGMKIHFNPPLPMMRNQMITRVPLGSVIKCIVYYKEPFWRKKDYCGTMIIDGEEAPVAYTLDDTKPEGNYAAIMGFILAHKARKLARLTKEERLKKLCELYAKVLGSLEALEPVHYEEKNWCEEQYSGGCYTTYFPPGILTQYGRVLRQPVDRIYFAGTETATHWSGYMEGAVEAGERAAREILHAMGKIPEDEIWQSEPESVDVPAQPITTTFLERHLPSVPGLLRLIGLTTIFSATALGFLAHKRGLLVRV
How it was run: (§1)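 Recombinant human MAO-A or -B as microsomes from baculovirus-infected BTI-TN-5B1-4 insect cells, dosed to oxidize 165 pmol p-tyramine/min in controls (A 1.1 µg, B 7.5 µg protein). Preincubated with inhibitor 15 min at 37 °C in 0.05 M sodium phosphate pH 7.4. Started with 1 mM p-tyramine, 200 µM Amplex Red, 1 U/ml HRP (final). Resorufin fluorescence (ex 545/em 590 nm) read over 15 min at 37 °C, background subtracted.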

[2] = molecular target: T2, Amine oxidase [flavin-containing] A (Homo sapiens, UniProt P21397); test: Inhibition of human MAOA; how it was run: as §1
T2 sequence (P21397 whole entry): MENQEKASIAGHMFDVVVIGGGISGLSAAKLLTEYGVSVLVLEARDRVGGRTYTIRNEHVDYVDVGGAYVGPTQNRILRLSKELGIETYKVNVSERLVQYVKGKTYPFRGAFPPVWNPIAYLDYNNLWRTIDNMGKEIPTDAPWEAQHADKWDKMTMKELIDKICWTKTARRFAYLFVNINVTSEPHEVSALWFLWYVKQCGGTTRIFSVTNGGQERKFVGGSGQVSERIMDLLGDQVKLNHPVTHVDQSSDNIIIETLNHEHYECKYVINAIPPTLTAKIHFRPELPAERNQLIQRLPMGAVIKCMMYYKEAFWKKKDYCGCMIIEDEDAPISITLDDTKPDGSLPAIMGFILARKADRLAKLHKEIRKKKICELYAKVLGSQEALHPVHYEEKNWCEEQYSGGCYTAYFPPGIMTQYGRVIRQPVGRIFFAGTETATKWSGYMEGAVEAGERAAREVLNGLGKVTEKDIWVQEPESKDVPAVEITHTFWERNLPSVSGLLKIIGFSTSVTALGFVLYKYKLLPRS

[3] = molecular target: T2, Amine oxidase [flavin-containing] A; test: Inhibition of human recombinant MAOA expressed in BTI-TN-5B1-4 cells at 100 uM by para-tyramine oxidation assay; format: cell-based; conditions: for inhibition (INH): human, bti-tn-5b1-4, 100 µM; for inhibition at 100 µM: BTI-TN-5B1-4, human
[4] = molecular target: T1, Amine oxidase [flavin-containing] B; format: cell-based, BTI-TN-5B1-4
Homo sapiens = species: Homo sapiens; test: Selectivity for human MAOB over human MAOA
How it was run: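 Selectivity index = IC50(hMAO-A)/IC50(hMAO-B), both from Amplex Red/p-tyramine fluorimetric assays on insect-cell recombinant enzymes.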

[5] = molecular target: T1, Amine oxidase [flavin-containing] B; test: Inhibition of human recombinant MAOB expressed in BTI-TN-5B1-4 cells at 100 uM by para-tyramine oxidation assay; format: cell-based; conditions: for inhibition at 100 µM: BTI-TN-5B1-4, human; for inhibition (INH): human, bti-tn-5b1-4, 100 µM
[6] = Inhibition of human monoamine oxidase

Row | Compound | inhibition (INH) [3] | pIC50 [4] | Ratio IC50 (Homo sapiens) | also measured
1 | O=c1c(O)c(-c2ccc(O)c(O)c2)oc2cc(O)cc(O)c12 [QUERCETIN] |  |  |  | pIC50 [1]: 4.05; pIC50 [2]: 5.55
2 | COc1ccc(-c2cc(=O)c3ccc(OC)cc3o2)cc1 [4,7-DIMETHOXYFLAVONE] | Not Active | 4.30 | > 2 | 
3 | COc1ccc2c(c1)O[C@H](c1ccc(F)cc1)CC2=O | Not Active | 6.80 | > 625 | 
4 | Cc1ccc(-c2cc(=O)c3ccc(C)cc3o2)cc1 |  |  |  | inhibition at 100 µM [3]: 40%; inhibition at 100 µM [5]: 40%
5 | Cc1ccc(C2CC(=O)c3ccc(C)cc3O2)cc1 (racemic) | Not Active | 6.30 | > 200 | 
6 | O=C1c2c(O)cc(O)cc2O[C@H](c2ccc(O)cc2)[C@H]1O [DIHYDROKAEMPFEROL] |  |  |  | pIC50 [6]: 3.82
7 | COc1ccc2c(c1)OC(c1ccccc1)CC2=O (racemic) | Not Active | 5.83 | > 68 | 
8 | COc1ccc2c(c1)OC(c1ccc(C)cc1)CC2=O (racemic) | Not Active | 6.26 | > 182 | 
9 | O=c1cc(-c2ccccc2)oc2ccccc12 [FLAVONE] |  |  |  | inhibition at 100 µM [3]: 40%; inhibition (INH) [5]: Not Active
10 | COc1ccc(-c2cc(=O)c3ccc(C)cc3o2)cc1 |  |  |  | inhibition at 100 µM [3]: 40%; inhibition at 100 µM [5]: 40%
11 | O=c1cc(-c2ccc(O)c(O)c2)oc2cc(O)cc(O)c12 [LUTEOLIN] |  |  |  | pIC50 [1]: 4.22; pIC50 [2]: 5.31
12 | O=C1CC(c2ccc(F)cc2)Oc2ccccc21 (racemic) | Not Active | 5.36 | > 23 | 
13 | O=C1c2c(O)cc(O)cc2O[C@H](c2ccc(O)c(O)c2)[C@H]1O [(+)-TAXIFOLIN] |  |  |  | pIC50 [6]: 3.81
14 | COc1cc(-c2cc(=O)c3c(O)c(OC)c(O)cc3o2)ccc1O [JACEOSIDINE] |  |  |  | pIC50 [6]: 4.72
15 | COc1ccc(C2CC(=O)c3ccc(F)cc3O2)cc1 (racemic) | Not Active | 6.77 | > 588 | 
16 | COc1ccc(C2CC(=O)c3ccccc3O2)cc1 (racemic) | Not Active | 5.66 | > 45 | 
17 | Cc1ccc(C2CC(=O)c3ccc(F)cc3O2)cc1 (racemic) | Not Active | 6.80 | > 625 | 
18 | Cc1ccc2c(c1)OC(c1ccccc1)CC2=O (racemic) | Not Active | 5.44 | > 28 | 
19 | COc1ccc2c(c1)O[C@@H](c1ccc(F)cc1)CC2=O | Not Active | 6.70 | > 500 | 
20 | Fc1ccc2c(=S)cc(-c3ccccc3)oc2c1 |  |  |  | inhibition at 100 µM [3]: 40%; inhibition at 100 µM [5]: 40%
21 | O=c1cc(-c2ccc(F)cc2)oc2ccccc12 |  |  |  | inhibition at 100 µM [3]: 40%; inhibition at 100 µM [5]: 40%
22 | Cc1ccc(C2CC(=O)c3ccccc3O2)cc1 (racemic) | Not Active | 5.68 | > 48 | 
23 | Cc1ccc([C@H]2CC(=O)c3ccc(C)cc3O2)cc1 | Not Active | 6.28 | > 189 | 
24 | Cc1ccc([C@@H]2CC(=O)c3ccc(C)cc3O2)cc1 | Not Active | 6.23 | > 169 | 
25 | O=C1CC(c2ccc(F)cc2)Oc2cc(F)ccc21 (racemic) | Not Active | 6.17 | > 149 | 
26 | COc1ccc(C2CC(=O)c3ccc(OC)cc3O2)cc1 (racemic) [LIQUIRITIGENIN DIMETHYL ETHER] | Not Active | 5.14 | > 14 | 
27 | O=C1CC(c2ccccc2)Oc2ccccc21 (racemic) [FLAVANONE] | Not Active | 5.54 | > 35 | 
28 | COc1ccc2c(c1)OC(c1ccc(F)cc1)CC2=O (racemic) | Not Active | 6.77 | > 588 | 
29 | COc1c(O)cc2oc(-c3ccc(O)c(O)c3)cc(=O)c2c1O [EUPAFOLIN] |  |  |  | pIC50 [6]: 4.60
30 | COc1ccc(C2CC(=O)c3ccc(C)cc3O2)cc1 (racemic) | Not Active | 5.47 | > 30 | 

More lines, main results first:

Row | inhibition (INH) [3] | pIC50 [4] | Ratio IC50 (Homo sapiens) | Compound | also measured
31 | Not Active |  |  | Cc1ccc2c(=O)cc(-c3ccc(F)cc3)oc2c1 | inhibition at 100 µM [5]: 40%
32 | Not Active |  |  | COc1ccc2c(=O)cc(-c3ccccc3)oc2c1 [7-METHOXYFLAVONE] | inhibition at 100 µM [5]: 40%
33 |  | 5.87 | > 75 | COc1ccc(-c2cc(=O)c3ccc(F)cc3o2)cc1 | inhibition at 100 µM [3]: 40%
34 | Not Active | 5.17 | > 15 | Cc1ccc(-c2cc(=S)c3ccccc3o2)cc1 | 
35 | Not Active |  |  | Fc1ccc(-c2cc(=S)c3ccccc3o2)cc1 | inhibition (INH) [5]: Not Active
36 | Not Active | 5.17 | > 15 | Cc1ccc(-c2cc(=S)c3ccc(C)cc3o2)cc1 | 
37 | Not Active |  |  | COc1ccc(-c2cc(=S)c3ccc(C)cc3o2)cc1 | inhibition at 100 µM [5]: 40%
38 | Not Active |  |  | Cc1ccc2c(=O)cc(-c3ccccc3)oc2c1 [7-METHYLFLAVONE] | inhibition (INH) [5]: Not Active
39 | Not Active | 5.29 | > 19 | COc1ccc2c(=O)cc(-c3ccc(F)cc3)oc2c1 | 
40 | Not Active |  |  | COc1ccc2c(=S)cc(-c3ccc(F)cc3)oc2c1 | inhibition at 100 µM [5]: 40%
41 | Not Active | 5.36 | > 23 | Cc1ccc(-c2cc(=O)c3ccc(F)cc3o2)cc1 | 
42 |  | 5.79 | > 62 | Cc1ccc(-c2cc(=S)c3ccc(F)cc3o2)cc1 | inhibition at 100 µM [3]: 40%
43 | Not Active | 5.48 | > 30 | COc1ccc(-c2cc(=S)c3ccc(OC)cc3o2)cc1 | 
44 | Not Active | 5.62 | > 42 | Cc1ccc(-c2cc(=O)c3ccccc3o2)cc1 | 
45 | Not Active |  |  | COc1ccc(-c2cc(=S)c3ccc(F)cc3o2)cc1 | inhibition at 100 µM [5]: 40%
46 |  | 5.12 | > 13 | COc1ccc2c(=S)cc(-c3ccc(C)cc3)oc2c1 | inhibition at 100 µM [3]: 40%
47 | Not Active |  |  | Cc1ccc2c(=S)cc(-c3ccc(F)cc3)oc2c1 | inhibition at 100 µM [5]: 40%
48 | Not Active |  |  | Cc1ccc2c(=S)cc(-c3ccccc3)oc2c1 | inhibition at 100 µM [5]: 40%
49 |  | 6.32 | > 208 | COc1ccc(-c2cc(=S)c3ccccc3o2)cc1 | inhibition at 100 µM [3]: 40%
50 | Not Active |  |  | S=c1cc(-c2ccccc2)oc2ccccc12 | inhibition at 100 µM [5]: 40%
51 |  | 4.55 | > 3.6 | COc1ccc(-c2cc(=O)c3ccccc3o2)cc1 [4'-METHOXYFLAVONE] | inhibition at 100 µM [3]: 40%
52 |  | 4.89 | > 7.7 | O=c1cc(-c2ccccc2)oc2cc(F)ccc12 [7-FLUOROFLAVONE] | inhibition at 100 µM [3]: 40%
53 | Not Active | 5.16 | > 15 | Fc1ccc(-c2cc(=S)c3ccc(F)cc3o2)cc1 | 
54 | Not Active | 4.95 | > 8.8 | COc1ccc2c(=O)cc(-c3ccc(C)cc3)oc2c1 | 
55 | Not Active |  |  | COc1ccc2c(=S)cc(-c3ccccc3)oc2c1 | inhibition at 100 µM [5]: 40%
56 | Not Active | 5.42 | > 27 | O=C1CC(c2ccccc2)Oc2cc(F)ccc21 (racemic) | 
57 | Not Active |  |  | O=c1cc(-c2ccc(F)cc2)oc2cc(F)ccc12 | 
